Results on 19 molecules are retold here after ChEMBL document CHEMBL1132483, “Fused bicyclic Gly-Asp beta-turn mimics with specific affinity for GPIIb-IIIa” (J Med Chem, 1999).

Series [1] is filed under the species Homo sapiens. Description: Concentration required to reduce ADP-induced platelet aggregation in platelet rich plasma by 50%. The class given is functional. The method, boiled down: (§1)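 Human platelet-rich plasma was incubated for 1 min with varying test concentrations or vehicle, then aggregation was triggered with ADP. The response was followed turbidimetrically. IC50 is the concentration cutting the aggregation response by 50%, averaged from at least two determinations, with average error ±16%.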

The species entered for series [2] is Homo sapiens. Description: Concentration required to reduce ADP-induced platelet aggregation in platelet rich plasma by 50%. The class given is functional. Put shortly: as §1
For series [3], the target named is Integrin alpha-IIb/beta-3 (Homo sapiens, UniProt P05106+P08514). As to the kind of experiment: Inhibition of fibrinogen binding to purified human alpha IIb beta-3 integrin (GP IIb-IIIa). The class given is protein-complex assay.
Chain of Integrin alpha-IIb/beta-3 (P05106 27-788 limits assumed): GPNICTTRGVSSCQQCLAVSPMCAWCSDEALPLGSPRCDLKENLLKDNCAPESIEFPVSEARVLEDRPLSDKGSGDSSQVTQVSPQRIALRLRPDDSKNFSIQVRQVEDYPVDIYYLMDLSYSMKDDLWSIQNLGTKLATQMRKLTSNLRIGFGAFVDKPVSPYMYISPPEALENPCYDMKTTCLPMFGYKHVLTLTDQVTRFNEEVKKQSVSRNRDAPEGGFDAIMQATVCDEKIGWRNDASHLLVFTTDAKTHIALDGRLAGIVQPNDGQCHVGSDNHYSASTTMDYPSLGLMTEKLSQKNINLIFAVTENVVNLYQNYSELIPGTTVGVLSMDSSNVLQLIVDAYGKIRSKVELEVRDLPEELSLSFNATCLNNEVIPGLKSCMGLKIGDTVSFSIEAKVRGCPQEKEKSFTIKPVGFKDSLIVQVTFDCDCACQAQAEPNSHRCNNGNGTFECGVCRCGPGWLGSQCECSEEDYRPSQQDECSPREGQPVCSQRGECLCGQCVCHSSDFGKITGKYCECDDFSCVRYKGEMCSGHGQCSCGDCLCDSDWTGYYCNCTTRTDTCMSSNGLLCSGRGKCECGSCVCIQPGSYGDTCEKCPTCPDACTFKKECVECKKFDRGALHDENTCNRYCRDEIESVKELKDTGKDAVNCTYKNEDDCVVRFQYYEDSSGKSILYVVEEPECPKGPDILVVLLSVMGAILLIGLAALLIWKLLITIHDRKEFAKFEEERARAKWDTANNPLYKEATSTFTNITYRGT
Chain of Integrin alpha-IIb/beta-3 (P08514 32-887 limits assumed): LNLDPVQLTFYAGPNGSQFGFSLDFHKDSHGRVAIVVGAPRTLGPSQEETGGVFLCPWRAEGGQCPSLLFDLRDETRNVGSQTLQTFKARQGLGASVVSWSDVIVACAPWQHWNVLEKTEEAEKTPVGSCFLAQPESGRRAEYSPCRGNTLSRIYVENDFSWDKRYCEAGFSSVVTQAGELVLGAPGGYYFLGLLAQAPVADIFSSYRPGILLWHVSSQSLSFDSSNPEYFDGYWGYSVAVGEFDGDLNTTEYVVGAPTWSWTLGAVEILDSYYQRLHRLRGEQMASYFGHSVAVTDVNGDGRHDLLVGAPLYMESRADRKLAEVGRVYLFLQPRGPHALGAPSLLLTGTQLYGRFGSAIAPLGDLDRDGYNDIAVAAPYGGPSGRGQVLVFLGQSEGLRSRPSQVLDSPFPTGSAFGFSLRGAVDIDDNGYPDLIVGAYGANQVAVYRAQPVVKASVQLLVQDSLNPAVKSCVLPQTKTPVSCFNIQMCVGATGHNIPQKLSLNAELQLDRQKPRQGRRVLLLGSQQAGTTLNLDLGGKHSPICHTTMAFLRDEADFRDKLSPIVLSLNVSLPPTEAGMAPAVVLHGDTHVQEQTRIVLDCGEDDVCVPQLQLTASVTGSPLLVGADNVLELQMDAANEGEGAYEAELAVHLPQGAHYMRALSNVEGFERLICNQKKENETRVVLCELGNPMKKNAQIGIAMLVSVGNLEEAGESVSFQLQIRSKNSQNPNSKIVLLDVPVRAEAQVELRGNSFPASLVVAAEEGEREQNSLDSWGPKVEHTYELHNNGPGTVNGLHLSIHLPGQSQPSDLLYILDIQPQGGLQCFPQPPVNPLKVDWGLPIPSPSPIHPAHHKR
Chain of Integrin alpha-IIb/beta-3 (P08514 891-1039 limits assumed): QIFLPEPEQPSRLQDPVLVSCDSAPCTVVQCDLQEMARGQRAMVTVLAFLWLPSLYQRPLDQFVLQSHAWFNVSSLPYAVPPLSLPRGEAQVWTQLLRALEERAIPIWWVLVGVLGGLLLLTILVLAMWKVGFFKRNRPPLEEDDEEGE
Series [4] is described as follows: Cmax (ng /mL) value after oral administration of 10 mg/kg in guinea pig. The class given is ADME, organism-based, Cavia porcellus. Also noted: dose 10 mg/kg, route oral. The settings on record: in vivo. The method, boiled down:
(§2)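 Guinea pigs were fasted overnight and given a single 10 mg/kg oral gavage dose, formulated at 3 mg/mL in 50% poly(ethylene glycol) 300. Blood was drawn under isoflurane anesthesia into 3.8% trisodium citrate (9:1). Plasma was assayed by HPLC. AUC covers the 0-5 h time course, and Cmax is the peak plasma level.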

The nature of series [5]: AUC (ng h/mL) value after oral administration of 10 mg/kg in guinea pig. The arrangement: dose 10 mg/kg, route oral. Format: ADME, organism-based, Cavia porcellus. The settings on record: plasma. The method, boiled down:
as §2

The nature of series [6]: Cmax(ng /mL)values after oral administration of 10 mg/kg in guinea pig. The arrangement: dose 10 mg/kg, route oral. Particulars: in vivo. Format: ADME, organism-based, Cavia porcellus. The method, boiled down: as §2
Series [7] is described as follows: AUC(ng h/mL)values after oral administration of 10 mg/kg in guinea pig. The class given is ADME, organism-based, Cavia porcellus. The settings on record: plasma. Also noted: dose 10 mg/kg, route oral. Put shortly:
as §2

The nature of series [8]: Cmax(ng /mL)values after oral administration of 10 mg/kg in rat. The class given is ADME, organism-based. The arrangement: dose 10 mg/kg, route oral. The settings on record: in vivo. The method, boiled down: (§3)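 Rats were fasted overnight and dosed once by oral gavage at 10 mg/kg, in vehicle of 50% poly(ethylene glycol) 300 at 3 mg/mL. Blood was collected under isoflurane into 3.8% trisodium citrate (9:1), and plasma was prepared for HPLC analysis. AUC refers to the sampled time course.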

The nature of series [9]: AUC(ng h/mL)values after oral administration of 10 mg/kg in rat. The class given is ADME, organism-based. Also noted: dose 10 mg/kg, route oral. The settings on record: plasma. The method, boiled down: as §3

For orientation: IC50 means the concentration at which inhibition is half-maximal. A high value points to a need for much substance. As to `N=C(N)c1ccc(C(=O)Nc2ccc3c(c2)CCC(CC(=O)O)C3=O)cc1` (stereo unspecified), the IC50 in the series filed under Homo sapiens [1] worked out at 0.02 µg/mL; in the series filed under Homo sapiens [2], 60 nM.

On to `N=C(N)c1ccc(COc2ccc3c(=O)n(CC(=O)O)ccc3c2)cc1`, for which the IC50 in [3] came out at 4200 nM. This lies in the single-digit micromolar range.

For the molecule `N=C(N)c1ccc(COc2ccc3c(c2)CCC(CC(=O)O)O3)cc1` (stereo unspecified), the figures for the IC50 (in the series listed under Homo sapiens [2]; in series [3]) were 2500 nM and 39 nM, respectively.

One may read the Cmax as the peak of the concentration-time curve. A word on the AUC: it is concentration integrated over time. Read a high AUC as more exposure. Consider `CCOC(=O)Cn1ccc2cc(NC(=O)c3ccc(C(=N)N)cc3)ccc2c1=O`, for which, in [4], the Cmax is 177 ng/mL. Also, the AUC in series [5] was determined as 543 ng·h/mL.

In turn, `CCOC(=O)Cc1cc2ccc(NC(=O)c3ccc(C(=N)N)cc3)cc2cn1` gave a maximum concentration (Cmax) in series [4] of 469 ng/mL. In series [5], this molecule returned an AUC of 1580 ng·h/mL.

In the case of `N=C(N)c1ccc(COc2ccc3c(c2)CN(CC(=O)O)C3=O)cc1`, in series [3], the IC50 was determined as 1200 nM.

In turn, `N=C(N)c1ccc(C(=O)Nc2ccc3c(c2)CCC(CC(=O)O)C3)cc1` (stereo unspecified) showed a peak concentration (Cmax) in [6] of 252 ng/mL. The same molecule gave an exposure (AUC) in [7] of 903 ng·h/mL. The half-maximal inhibitory concentration (IC50) in the series listed under Homo sapiens [1] came out at 190 nM; in the series filed under Homo sapiens [2], 0.067 µg/mL.

For the molecule `CCOC(=O)CC1CCc2cc(NC(=O)c3ccc(C(=N)N)cc3)ccc2C1` (stereo unspecified), the results for the Cmax in series [6] and in [8] were 1170 ng/mL and 5060 ng/mL, respectively. The figures for the AUC in [7] and in series [9] were 3700 ng·h/mL and 15900 ng·h/mL, respectively.

For `N=C(N)c1ccc(COc2ccc(C(=O)NCC(=O)O)cc2)cc1`, the IC50 in series [3] worked out at 5000 nM.

In the case of `N=C(N)c1ccc(COc2ccc3c(c2)CC(=O)N(CC(=O)O)C3)cc1`, the half-inhibitory concentration (IC50) in [3] amounted to 5800 nM.

On to `N=C(N)c1ccc(C(=O)Nc2ccc3c(c2)CCN(CC(=O)O)C3)cc1`, for which the IC50 in the series filed under Homo sapiens [1] turned out to be 0.06 µg/mL; in the series listed under Homo sapiens [2] it was 170 nM.

In [8], `CCOC(=O)CC1CCc2cc(NC(=O)c3ccc(C(=N)N)cc3)ccc2O1` (stereo unspecified) returned a Cmax of 4850 ng/mL. Further, the AUC in [9] came out at 14800 ng·h/mL.

In the case of `CCOC(=O)CC1CCc2cc(NC(=O)c3ccc(C(=N)N)cc3)ccc2C1=O` (stereo unspecified), the peak concentration (Cmax) in series [6] came to 1150 ng/mL; in series [8], 3630 ng/mL. The AUC is 3990 ng·h/mL in [7] and 11200 ng·h/mL in series [9].

As for `N=C(N)c1ccc(C(=O)Nc2ccc3c(c2)CCN(CC(=O)O)C3=O)cc1`, the highest level in series [6] (Cmax) was 126 ng/mL. In series [7], this molecule had an AUC of 400 ng·h/mL. Moreover, the values for the IC50 in the series listed under Homo sapiens [1] and in the series listed under Homo sapiens [2] were 90 nM and 0.032 µg/mL, respectively.

In the case of `N=C(N)c1ccc(C(=O)Nc2ccc3c(c2)CCC(CC(=O)O)O3)cc1` (stereo unspecified), the concentration for half-maximal inhibition (IC50) in the series filed under Homo sapiens [1] was found to be 0.027 µg/mL; in the series filed under Homo sapiens [2], 190 nM; in [3], 2 nM.

Molecule `N=C(N)c1ccc(COc2ccc3c(c2)CCCN(CC(=O)O)C3=O)cc1` returned an IC50 in [3] of 600 nM.

Turning to `N=C(N)c1ccc(COc2ccc3c(c2)CCC(CC(=O)O)C3=O)cc1` (stereo unspecified), the half-inhibitory concentration (IC50) in the series listed under Homo sapiens [2] worked out at 450 nM; in [3] it was 27 nM.

For `N=C(N)c1ccc(COc2ccc3c(c2)CCC(CC(=O)O)C3)cc1` (stereo unspecified), the 50% inhibitory concentration (IC50) was 33000 nM in the series listed under Homo sapiens [2] and 260 nM in [3].

Consider `N=C(N)c1ccc(COc2ccc3c(c2)CCN(CC(=O)O)C3)cc1`, for which half-maximal inhibition in the series filed under Homo sapiens [2] (IC50) required 330 nM.
